≈ marks a conversion by molar mass, not a printed value.
Tests used:
[1] = Transwell transport study in MDCK-MDR1 monolayer; format: in vitro ADME, canine; conditions: dog
Outline: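 MDCK-MDR1 cells were seeded at 5 × 10^5 cells/well on 0.4 µm polycarbonate inserts and cultured 7 d; medium was changed every other day, then daily after day 4. Only monolayers with TEER above 140 ohms were used. Monolayers were equilibrated 30 min in HBSS at 37 °C. […] Receiver samples were taken at 15–120 min for HPLC. Papp = (ΔR/Δt)/(S·C0), with S 4.71 cm2; the efflux ratio was calculated from Papp.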

[2] = Physiologically based absorption modeling; set-up: species or system rat
[3] = Saturated solubility of AG-CDs binary formulations; format: physicochemical; conditions: distilled water
Outline: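 Binary complexes were made by grinding. γ-CD was dissolved in distilled water, compound added at 1:1 or 1:2 molar ratio, and the mix ground 2 h to a paste. The paste was dried at 50 °C under vacuum, pulverised and passed through an 80-mesh sieve.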

[4] = cited from earlier work
Dissolution study = format: physicochemical; conditions: different pH media, 150 mg AG in 1000 ml, 75 rpm, 37 °C, up to 60 min
Outline: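 USP-type paddle method (Ch.P 2015 Apparatus II) at 75 rpm and 37 ± 0.5 °C. Medium was 1000 ml of distilled water, 0.1 mol/l HCl, pH 6.8 phosphate buffer or 1% SDS. Pure compound or formulations were added at 150 mg compound-equivalent. Aliquots were drawn at 5, 10, 15, 20, 30, 45 and 60 min and replaced with fresh medium. Samples were filtered through 0.45 µm and assayed by HPLC.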

[5] = In vivo pharmacokinetic study after oral administration; set-up: species or system Sprague-Dawley rats; conditions: male, Sprague-Dawley, rat, plasma, 40 mg/kg
MDCK-MDR1 cells = test: Cellular uptake of AG with P-gp inhibitors; format: cell-based, canine; conditions: 100 µM AG, 200 µM γ-CD, 1% P-gp inhibitor, 37 °C, 90 min
Outline: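 MDCK-MDR1 cells were grown in DMEM with 10% heat-inactivated FBS and 1% penicillin/streptomycin at 37 °C, 5% CO2. Cells were seeded at 5 × 10^5 cells/well and left to adhere overnight. At 80% confluence they were exposed for 90 min at 37 °C to 100 µM test compound, with or without 200 µM γ-CD plus 1% Tween 80, TPGS, P407 or Cremophor EL. Cells were washed three times in ice-cold PBS, lysed in 1% Triton X-100, and intracellular compound was measured by HPLC. […] Triplicates, mean ± SD.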

[6] = three-compartment model fitted to 5 mg/kg i.v. data of ref 35

C=C1CC[C@@H]2[C@](C)(CO)[C@H](O)CC[C@@]2(C)[C@@H]1C/C=C1/C(=O)OC[C@H]1O [AG, Andrographolide]
Papp A→B at 120 min, 20 µM [1]: 0.47 ± 0.04 ×10⁻⁶ cm/s | Papp B→A at 120 min, 20 µM [1]: 4.9 ± 0.05 ×10⁻⁶ cm/s | efflux ratio at 120 min, 20 µM [1]: 10.4 | Dissolution rate (constant) ([2]; fitted to dissolution test result, pH 6.8 PBS): 148 µL/min/mg | Central (compartment volume) [2, 6]: 1460 mL | K10 [2, 6]: 0.7518 h⁻¹ | K12 [2, 6]: 1.29 h⁻¹ | K13 [2, 6]: 4.5125 h⁻¹ | K21 [2, 6]: 0.27 h⁻¹ | K31 [2, 6]: 7.0938 h⁻¹ | Periperal_2 (compartment volume) [2, 6]: 1000 mL | Peripheral_1 (compartment volume) [2, 6]: 6000 mL | solubility [3]: 74.6 µg/mL (≈ 213 µM) | Unbound fraction (plasma) [4]: 0.35 | AG released (dissolution) (Dissolution study): 17% | AUC(0-inf) [5]: 426 ± 76.8 ng·h/mL | AUC(0-t) [5]: 351 ± 56.5 ng·h/mL | Cmax [5]: 57.8 ± 14.8 ng/mL | Tmax [5]: 1.33 ± 0.52 h | half-life [5]: 9.72 ± 1.38 h | k el [5]: 2e-05 s⁻¹

D-α-Tocopherol polyethylene glycol succinate [TPGS]
Cellular uptake of AG (MDCK-MDR1 cells): 1.04 nmol/mg protein
